Bioassay records from PubChem.
HTRA1 inhibitor: blocks human HTRA1 serine peptidase; inhibition, % at 5.96 µM; 340,000 compounds, 0.5% hits; recombinant HTRA1, FP-rhodamine activity-based probe, fluorescence polarization; Q92743; in the data active means inhibition above about 36%
mABHD4 FP: inhibits mouse alpha/beta hydrolase domain 4. purified mABHD4, FP-Rh probe fluorescence polarization. inhibition, % at 8.92 µM. 370,000 compounds, 0.54% hits. Q8VD66. AID 720543;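 active means inhibition exceeding the mean over every tested compound plus 3 SD, cut at about 30% in these data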
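Assay system: Wild-type mouse ABHD4 protein | Medium: HEPES pH 7.0 buffer, 150 mM NaCl, 0.01% Pluronic F-127 | Incubation: Enzyme–compound pre-incubation 45 min, then probe 60 min, both 25 °C | Technique: Fluorescence polarization with parallel and perpendicular emission, 525/598 nm | Evaluation: % inhibition of FP-Rh probe binding versus controls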
LEDGF integ inh: blocks HIV-1 LEDGF/p75-dependent DNA integration; TR-FRET IN-LEDGF/p75 DNA integration, Eu/Cy5; inhibition, % at 3.7 µM; 370,000 compounds, 0.64% hits; AID 743269;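 active means inhibition above the screen-wide mean plus 3 SD, cut at about 13% in these data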;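 further: signal is the Cy5 over europium emission ratio at 671 and 618 nm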
rCAG binder: binds r(CAG) RNA repeats. r(CAG) RNA repeat, TO-PRO-1 dye displacement fluorescence. inhibition, % at 3 µM. 370,000 compounds, 1.3% hits. AID 651821;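 active means inhibition above the plate cutoff, the mean of all test compounds on that plate plus 3 SD, cut at about 35% in these data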;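 further: higher means more dye released from RNA so lower well fluorescence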
DAGLB inh: diacylglycerol lipase beta (human) inhibition; inhibition, % at 5.17 µM; AID 504411; 340,000 compounds, 0.059% hits; Q8NCG7; HEK293T DAGLB membrane lysate, EnzChek fluorogenic substrate; in the data active means inhibition above about 34%
Target sequence (Q8NCG7 whole entry, looked up): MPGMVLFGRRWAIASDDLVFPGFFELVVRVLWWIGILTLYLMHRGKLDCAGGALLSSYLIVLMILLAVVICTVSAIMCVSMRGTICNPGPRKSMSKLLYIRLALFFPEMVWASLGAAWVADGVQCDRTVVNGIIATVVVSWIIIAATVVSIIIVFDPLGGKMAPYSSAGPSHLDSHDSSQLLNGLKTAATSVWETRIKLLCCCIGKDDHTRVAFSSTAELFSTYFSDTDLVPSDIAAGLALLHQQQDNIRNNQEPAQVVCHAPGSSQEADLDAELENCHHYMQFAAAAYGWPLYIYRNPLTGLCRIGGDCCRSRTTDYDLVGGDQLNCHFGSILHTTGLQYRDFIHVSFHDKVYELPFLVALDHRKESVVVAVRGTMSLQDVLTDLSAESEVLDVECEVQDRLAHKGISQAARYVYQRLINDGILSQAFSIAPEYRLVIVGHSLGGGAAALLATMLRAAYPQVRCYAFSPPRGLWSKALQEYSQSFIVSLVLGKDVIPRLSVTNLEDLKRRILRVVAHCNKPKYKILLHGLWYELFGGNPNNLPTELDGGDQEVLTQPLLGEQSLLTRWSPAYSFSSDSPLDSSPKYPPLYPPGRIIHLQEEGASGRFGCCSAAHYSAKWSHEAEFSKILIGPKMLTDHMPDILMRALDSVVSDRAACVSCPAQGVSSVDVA
PRMT1 inh: inhibitors of human PRMT1 | inhibition, % at 2.79 µM | 370,000 compounds, 1.3% hits | recombinant PRMT1, activity-based probe fluorescence polarization;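 active means inhibition above about 21% made by adding two undisclosed values, limit read from the data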
IN multimer act: activates HIV-1 integrase multimerization in LEDGF counter-screen; activation, % at 7.7 µM; TR-FRET HIV-1 integrase multimerization, biochemical; shares compounds with LEDGF integ inh; 2,000 compounds, 17% hits; AID 1053131; in the data active means activation above about 8.9%
TRFRET interf: counter-screen for LEDGF/p75 integration inhibitors: TR-FRET optical interference | shares compounds with LEDGF integ inh | TR-FRET optical interference counterscreen, HIV-1 IN multimerization | inhibition, % at 7.7 µM | 2,000 tested, under 10 active;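 active means inhibition above the mean over all tested compounds plus 3 SD, which no compound reached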
LEDGF integ conf: LEDGF/p75-dependent HIV-1 integration inhibition, confirmation | AID 1053136 | shares compounds with LEDGF integ inh | 2,000 compounds, 36% hits | inhibition, % at 3.7 µM | TR-FRET LEDGF/p75-dependent HIV-1 integration, biochemical; in the data active means inhibition above about 14%
Each line names hits and unclear results; the compound was inactive in the other large screens (follow-up assays come after a bar, where shown). An excerpt weighted towards active compounds, which were near 3.2% of everything screened.

O=C(/C=C/c1cccc(F)c1)Nc1ccc(S(=O)(=O)Nc2ncccn2)cc1	none
Cc1ccc(NC(=O)C2CCCN2C(=O)NC2CCCCC2)cc1C (configuration not stated)	LEDGF integ inh 53 | IN multimer act inactive | TRFRET interf inactive | LEDGF integ conf inactive
COc1cc(NC(=O)Nc2cccc3cccnc23)cc(OC)c1OC	none
COc1ccc(C(=O)Nc2nc3ccccc3[nH]2)cc1	none
O=C(CNC(=O)c1cccs1)OCC(=O)c1ccccc1	none
NC(=O)c1ccsc1NC(=O)c1ccc(S(=O)(=O)N2CCCCC2)cc1	LEDGF integ inh 22 | IN multimer act inactive | TRFRET interf inactive | LEDGF integ conf inactive
O=C(N[C@H]1CCC(=O)N([C@H](CSc2ccccc2)Cc2ccccc2)CC1)OCc1ccccc1	none
COc1ccc(NC(=S)Nc2ccc3nsnc3c2)cc1	LEDGF integ inh 52 | IN multimer act 16 | TRFRET interf inactive | LEDGF integ conf 74
CC1CCCCN1Cc1c(O)ccc2c(=O)c(-c3ccc(Cl)cc3)coc12 (configuration not stated)	none
CC1=CC(C)(C)NC(=S)N1c1ccc(C)cc1	LEDGF integ inh 21 | IN multimer act inactive | TRFRET interf inactive | LEDGF integ conf inactive
COC(=O)C1=C(CCc2ccccc2)NC(=O)NC1c1ccc(Cl)cc1 (configuration not stated)	LEDGF integ inh 18 | IN multimer act inactive | TRFRET interf inactive | LEDGF integ conf inactive
CC(=O)NC(Cc1cc(C)ccc1C)C(=O)N1CCN(C(=O)c2ccc(Br)cc2)CC1 (configuration not stated)	none
Cc1ccccc1NC(=O)c1cc(-c2ccco2)nc2ccccc12	none (no result: HTRA1 inhibitor, DAGLB inh)
CCOc1ccc(NC(=S)Nc2ccc3nsnc3c2)cc1	LEDGF integ inh 40 | IN multimer act inactive | TRFRET interf inactive | LEDGF integ conf 74
CC(OC(=O)c1ccc2ccccc2n1)C(=O)Nc1ccc(N2CCOCC2)cc1 (configuration not stated)	LEDGF integ inh 15 | IN multimer act inactive | TRFRET interf inactive | LEDGF integ conf inactive
CC(NS(=O)(=O)c1cccc(S(=O)(=O)c2ccccc2)c1)C(=O)O (configuration not stated)	none
Cc1cc(SCC(=O)NCCN2C(=O)CSC2=O)nc2c(C)cccc12	LEDGF integ inh 23 | IN multimer act inactive | TRFRET interf inactive | LEDGF integ conf inactive
c1ccc(CSc2nnnn2-c2ccccc2)cc1	none
COc1ccc(CCNC(=O)Cc2cccs2)cc1OC	LEDGF integ inh 22.0 | IN multimer act inactive | TRFRET interf inactive | LEDGF integ conf inactive
CCOC(=O)C1=C(C)N(c2ccc(C)cc2)C(=O)/C1=C\c1cccs1	LEDGF integ inh 58 | IN multimer act inactive | TRFRET interf inactive | LEDGF integ conf inactive
Cc1nn(-c2cc(C(F)(F)F)ccc2Cl)c2nc(C(F)(F)F)[nH]c(=O)c12	LEDGF integ inh 83 | IN multimer act inactive | TRFRET interf inactive | LEDGF integ conf inactive
O=C(COc1ccc(Cl)cc1)NCc1nnc(SCC(=O)N2CCCCCC2)o1	none
COc1ccc(CCNC(=O)Cn2c(=O)oc3cc(Cl)ccc32)cc1OC	LEDGF integ inh 33.8 | IN multimer act inactive | TRFRET interf inactive | LEDGF integ conf inactive
COC(=O)c1cc(NS(=O)(=O)c2ccc(N3CCOCC3)c(N)c2)cc(C(=O)OC)c1	LEDGF integ inh 14 | IN multimer act inactive | TRFRET interf inactive | LEDGF integ conf inactive
CCOC(=O)CCCCC(=O)c1[nH]c(=O)[nH]c1CN1CCOCC1	LEDGF integ inh 17 | IN multimer act inactive | TRFRET interf inactive | LEDGF integ conf inactive
COc1cccc(C(c2c(O)nc(SC)n(C)c2=O)c2c(O)nc(SC)n(C)c2=O)c1	none
CCOC(=O)c1nc(-c2ccccc2)oc1N(C)C	none
Cc1ccc(S(=O)(=O)N2[C@@H](c3ccccc3F)C(C(=O)O)=CC[C@H]2c2cccc(C)c2)cc1	none
COc1cc(F)cc(C2=CC(=O)C[C@H](c3ccc(F)cc3)C2)c1	LEDGF integ inh 59 | IN multimer act inactive | TRFRET interf inactive | LEDGF integ conf inactive
Cc1ccnc(NC(=S)NC(=O)/C=C/c2ccco2)c1	LEDGF integ inh 16, PRMT1 inh 23 | IN multimer act inactive | TRFRET interf inactive | LEDGF integ conf inactive
O=C(COC(=O)c1cccnc1Cl)NC1CCCCCC1	none
COC(=O)[C@@]1(Cc2ccc(F)cc2)[C@H]2c3cc(C(=O)N(C)C)n(Cc4ccccc4)c3C[C@H]2CN1C(=O)c1ccccc1	none (no result: HTRA1 inhibitor, DAGLB inh)
C=CC(=O)N1C/C(=C/c2ccc(F)cc2)C(=O)/C(=C\c2ccc(F)cc2)C1	LEDGF integ inh 14 | IN multimer act 11 | TRFRET interf inactive | LEDGF integ conf 18
COc1ccc(S(=O)(=O)N2CCN(C(=O)[C@@H]3CCCN3C(=O)c3cccs3)CC2)cc1	none
COCCCN1C(=O)C(=O)/C(=C(/O)c2ccccc2)C1c1ccc2c(c1)OCO2 (configuration not stated)	LEDGF integ inh 30.1 | IN multimer act inactive | TRFRET interf inactive | LEDGF integ conf inactive
O=C(CN1CCN(c2nc(-c3ccc(F)cc3)cs2)CC1)NCc1ccc2c(c1)OCO2	none
CCc1ccc(Nc2n[n+](C)c(-c3ccncc3)s2)cc1	LEDGF integ inh 42 | IN multimer act inactive | TRFRET interf inactive | LEDGF integ conf inactive
N#C/C(=C/c1ccc(N2CCCCC2)o1)C(=O)Nc1ccc(Cl)cc1	none
CCOC(=O)C1=C(C)NC(=O)CC1c1cc2c(cc1[N+](=O)[O-])OCO2 (configuration not stated)	LEDGF integ inh 22 | IN multimer act inactive | TRFRET interf inactive | LEDGF integ conf inactive
CC(=O)N(C1=C(N2CCOCC2)C(=O)c2ccccc2C1=O)c1ccc(C(=O)O)cc1	LEDGF integ inh 16.7 | IN multimer act inactive | TRFRET interf inactive | LEDGF integ conf 17.2
N#CCSc1ccccc1NC(=O)COc1ccc(-c2nnco2)cc1	LEDGF integ inh 13.9 | IN multimer act inactive | TRFRET interf inactive | LEDGF integ conf inactive
O=C(CCN1CCCCC1)NNC(=O)C12CC3CC(CC(C3)C1)C2	LEDGF integ inh 89 | IN multimer act inactive | TRFRET interf inactive | LEDGF integ conf inactive
